“And” between values parts separate entries of the source, which are not always exact repeats. Equal values may be shown once. One block for each substance: values may come before it.
Columns and labels:
[1] = Range is evaluated. (Highest IC50/Lowest IC50); assay type: functional
ZR-75-1 = experiment: Compound was tested for in vitro growth inhibition of primary panel tumor cell linZR-75-1; assay type: functional, cell-based, Homo sapiens
How it was run: (§1)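 Primary-panel lines kept in L15, RPMI 1640 plus pyruvate, or MEM, each with 10% FBS. Cells were seeded at 5×10^4–10^5 cells/mL, preincubated 24 h, then exposed 4 h to 0–200 μg/mL from a 2 mg/mL stock in 10% DMA/PBS. After washout and 72 h further growth, cells were read by SRB. IC50 was the concentration giving 50% survival versus untreated controls.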

CH1 [2] = experiment: Compound was tested for in vitro growth inhibition of Ovarian carcinoma cell line panel CH1-R; assay type: functional, cell-based
How it was run: (§2)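 Ovarian lines grown as monolayers in DMEM with 10% FBS, insulin, hydrocortisone and L-glutamine under 6% CO2. Cells were seeded at 3–5 × 10³/well and left to attach overnight. Compounds were freshly dissolved in DMA or water and applied for 96 h in quadruplicate wells. Growth was measured by SRB and reported as IC50.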

SK-OV-3 [3] = experiment: Compound was tested for in vitro growth inhibition of Ovarian carcinoma cell line panel SK-OV-3; assay type: functional, cell-based, Homo sapiens; how it was run: as §2
HT-29 = experiment: Compound was tested for in vitro growth inhibition of primary panel tumor cell line HT-29/219; assay type: functional, cell-based, Homo sapiens; how it was run: as §1
CH1 [4] = experiment: Compound was tested for in vitro growth inhibition of Ovarian carcinoma cell line panel CH1; assay type: functional, cell-based; how it was run: as §2
SW-620 = experiment: Compound was tested for in vitro growth inhibition of primary panel tumor cell lines SW620; assay type: functional, cell-based, Homo sapiens; how it was run: as §1
A2780 [5] = experiment: Compound was tested for in vitro growth inhibition of Ovarian carcinoma cell line panel A2780; assay type: functional, cell-based, Homo sapiens; how it was run: as §2
HT-1376 = experiment: Compound was tested for in vitro growth inhibition of primary panel tumor cell line HT1376; assay type: functional, cell-based, Homo sapiens; how it was run: as §1
SK-OV-3 [6] = experiment: Compound was tested for in vitro growth inhibition of primary panel tumor cell line SK-OV-3; assay type: functional, cell-based, Homo sapiens; how it was run: as §1
HX62 cell line = experiment: Compound was tested for in vitro growth inhibition of Ovarian carcinoma cell line panel HX62; assay type: functional, cell-based, Homo sapiens; how it was run: as §2
SW 1116 = experiment: Compound was tested for in vitro growth inhibition of primary panel tumor cell line SW1116; assay type: functional, cell-based, Homo sapiens; how it was run: as §1
A2780 [7] = experiment: Compound was tested for in vitro growth inhibition of Ovarian carcinoma cell line panel A2780-R; assay type: functional, cell-based, Homo sapiens; how it was run: as §2
Mus musculus [8] = experiment: Compound was evaluated for antitumor activity (RTV) in HT1376 carcinoma Xenograft, at a dosage 4.5 mg/kg on day 7; assay type: functional, organism-based; set-up: dose 4.5 mg/kg
How it was run: (§3)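 HT1376 tumor fragments implanted subcutaneously in nude mice flanks; mice with established palpable tumors randomized into groups of 6 (controls 10). Compounds given intraperitoneally as suspensions in 0.5% carboxymethylcellulose in 0.9% saline, on days 0, 7, 14 and 21. Tumor dimensions on days 0, 7, 14, 21, 28. RTV = 100(mean tumor volume at assessment)/(mean start volume).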

Mus musculus [9] = experiment: Compound was evaluated for antitumor activity (RTV) in HT1376 carcinoma Xenograft, at a dosage 4.5 mg/kgon day 13; assay type: functional, organism-based; set-up: dose 4.5 mg/kg
Mus musculus [10] = experiment: Compound was evaluated for antitumor activity (T/C) in HT1376 carcinoma Xenograft, at a dosage 4.5 mg/kg on day 13; assay type: functional, organism-based; set-up: dose 4.5 mg/kg
How it was run: (§4)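 Nude mice carrying subcutaneous flank HT1376 fragments; treatment began once tumors were established and palpable, randomized into groups of 6 treated and 10 control mice. Dosing was ip as a suspension in 0.5% carboxymethylcellulose in 0.9% saline on days 0, 7, 14 and 21, at the MTD and two 2-fold dilutions. Tumors were measured on days 0-28. RTV = 100(mean volume at assessment)/(mean start volume); T/C = treated RTV/control RTV.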

Mus musculus [11] = experiment: Compound was evaluated for antitumor activity (T/C) in HT1376 carcinoma Xenograft, at a dosage 4.5 mg/kg on day 28; assay type: functional, organism-based; set-up: dose 4.5 mg/kg; how it was run: as §4
Mus musculus [12] = experiment: Compound was evaluated for antitumor activity (RTV) in HT1376 carcinoma Xenograft, at a dosage 4.5 mg/kg on day 28; assay type: functional, organism-based; set-up: dose 4.5 mg/kg; how it was run: as §3
Mus musculus [13] = experiment: Compound was evaluated for antitumor activity (T/C) in HT1376 carcinoma Xenograft, at a dosage 4.5 mg/kg on day 21; assay type: functional, organism-based; set-up: dose 4.5 mg/kg; how it was run: as §4
Mus musculus [14] = experiment: Compound was evaluated for antitumor activity (RTV) in HT1376 carcinoma Xenograft, at a dosage 4.5 mg/kg on day 21; assay type: functional, organism-based; set-up: dose 4.5 mg/kg; how it was run: as §3
Mus musculus [15] = experiment: Compound was evaluated for antitumor activity (T/C) in HT1376 carcinoma Xenograft, at a dosage 4.5 mg/kg on day 7; assay type: functional, organism-based; set-up: dose 4.5 mg/kg; how it was run: as §4

Substance: Bis(thiocyanato)[2-(dimethylamino)methyl]phenyl-C,N]gold-(III)
Range [1]: 7.6 and 19.5

IC50 (SK-OV-3 [3]): 5.2 µM
IC50 (HT-29): 17 µM
IC50 (SW-620): 167 µM
IC50 (A2780 [5]): 1.2 µM
IC50 (HT-1376): 23 µM
IC50 (SK-OV-3 [6]): 23 µM
IC50 (A2780 [7]): 10 µM
Substance: CISPLATIN [listing 1 of 2 here]
IC50 (ZR-75-1): 27 µM
IC50 (CH1 [2]): 0.56 µM
IC50 (CH1 [4]): 0.12 µM
IC50 (HX62 cell line): 18 µM
IC50 (SW 1116): 163 µM

Substance: CISPLATIN [listing 2 of 2 here]
RTV (Mus musculus [8]): 245
RTV (Mus musculus [9]): 364
T/C (Mus musculus [10]): 0.72
T/C (Mus musculus [11]): 0.73
RTV (Mus musculus [12]): 1050
T/C (Mus musculus [13]): 0.61
RTV (Mus musculus [14]): 544
T/C (Mus musculus [15]): 0.88
